According to BindingDB's records for doi:10.1021/jm00096a020 (University of California, 1992):
Values joined by “and” are separate entries in the source; they are usually repeats but may differ in a detail not shown here. Equal entries are not always repeated.

Experiments:
[1] = molecular target: T1, Pol polyprotein (Human immunodeficiency virus 2, UniProt P88142); assay: ChEBML_159124
Excerpt: (§1) Inhibition of HIV-2 protease in 5%DMSO

[2] = molecular target: T2, Human immunodeficiency virus type 1 protease (Human immunodeficiency virus 1, UniProt Q72874); assay: Inhibition of HIV-1 protease in 10% fetal calf serum(FCS)
How it was run: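 COS A6 cells, which constitutively release viral capsids, were exposed to inhibitor in Dulbecco's PBS for 15 min. An equal volume of medium with 10% FCS plus inhibitor was then added and incubation continued for 3.75 h. Capsids were isolated from the supernatant, and polyprotein processing was scored as p24 by ELISA.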

[3] = tested on: HIV-2 protease; assay: Inhibitory concentration against HIV-2 protease
How it was run: (§2)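 Purified recombinant HIV PR activity was followed by cleavage of a decapeptide substrate. Incubation was 30–45 min at 37 °C, and hydrolysis products were quantified by HPLC.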

[4] = molecular target: T1, Pol polyprotein; assay: as §1
How it was run: as §2

[5] = molecular target: T2, Human immunodeficiency virus type 1 protease; assay: Inhibition of HIV-1 protease in 5%DMSO
How it was run: as §2

[6] = tested on: HIV-1 protease; assay: Inhibitory concentration against HIV-1 protease
How it was run: as §2

[7] = molecular target: HIV-2 protease (Human immunodeficiency virus 2); assay: Inhibitory concentration against HIV-2 protease in the absence of DMSO
[8] = molecular target: T2, Human immunodeficiency virus type 1 protease; assay: Binding affinity against HIV-1 protease
How it was run: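 Purified recombinant HIV-1 protease (6 × 10^-4 mg/mL) preincubated 1 min with inhibitor in 50 mM sodium acetate pH 5.5, 1 mM DTT, 1 mM EDTA, 1 M NaCl. Decapeptide substrate then added, 30–45 min at 37 °C. Activity read by HPLC quantitation of hydrolysis products. Inhibition plotted as a Dixon plot at several substrate concentrations.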

[9] = molecular target: T2, Human immunodeficiency virus type 1 protease; assay: (§3) Inhibitory concentration against HIV-1 protease in the absence of DMSO
How it was run: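 The water-soluble dipotassium salt was tested against aspartyl proteases with no DMSO present, and IC50 values were determined.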

[10] = molecular target: HIV-2 protease (Human immunodeficiency virus 2); assay: In vitro Inhibitory activity against HIV-2 protease in the presence of 5%DMSO
[11] = tested on: HIV-2 protease; assay: ChEBML_158058
Excerpt: In vitro Inhibitory activity against HIV-2 protease in the presence of 5%DMSO

[12] = molecular target: T2, Human immunodeficiency virus type 1 protease; assay: ChEBML_79800
Excerpt: as §3

T1 sequence (P88142 whole entry): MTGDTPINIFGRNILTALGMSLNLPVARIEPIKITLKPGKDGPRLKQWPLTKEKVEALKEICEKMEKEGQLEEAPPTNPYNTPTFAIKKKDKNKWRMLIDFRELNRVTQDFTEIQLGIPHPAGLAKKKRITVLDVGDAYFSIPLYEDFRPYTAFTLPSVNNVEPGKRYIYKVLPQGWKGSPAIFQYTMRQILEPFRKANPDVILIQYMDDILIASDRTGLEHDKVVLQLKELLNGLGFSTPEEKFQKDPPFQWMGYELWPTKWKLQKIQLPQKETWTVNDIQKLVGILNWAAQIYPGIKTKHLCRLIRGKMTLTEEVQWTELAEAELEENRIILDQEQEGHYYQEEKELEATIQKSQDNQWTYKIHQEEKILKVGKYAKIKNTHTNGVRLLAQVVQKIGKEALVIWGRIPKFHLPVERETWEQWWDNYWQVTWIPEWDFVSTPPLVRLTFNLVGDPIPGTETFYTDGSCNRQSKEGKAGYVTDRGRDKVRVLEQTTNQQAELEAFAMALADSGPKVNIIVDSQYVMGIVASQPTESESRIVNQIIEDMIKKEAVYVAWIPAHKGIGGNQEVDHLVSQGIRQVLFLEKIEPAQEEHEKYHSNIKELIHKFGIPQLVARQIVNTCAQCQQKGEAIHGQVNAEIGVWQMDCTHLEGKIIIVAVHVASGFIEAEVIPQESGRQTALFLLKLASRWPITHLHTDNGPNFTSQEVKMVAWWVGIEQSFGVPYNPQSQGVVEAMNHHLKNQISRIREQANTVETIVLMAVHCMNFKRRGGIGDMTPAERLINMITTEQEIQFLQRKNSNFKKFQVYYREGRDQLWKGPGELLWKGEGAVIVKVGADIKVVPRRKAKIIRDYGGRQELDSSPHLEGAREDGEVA

| Structure (SMILES) | IC50 [1] [nM] | IC50 [2] | IC50 [3] [nM] | IC50 [4] [nM] | IC50 [5] [nM] | IC50 [6] [nM] | IC50 [7] [nM] | Ki [8] [nM] | IC50 [9] [nM] | IC50 [10] [nM] | IC50 [11] [nM] | IC50 [12] [nM] |
| --- | --- | --- | --- | --- | --- | --- | --- | --- | --- | --- | --- | --- |
| CC1=C(CCC(=O)O)c2cc3nc(cc4[nH]c(cc5[nH]c(cc1n2)c(C)c5C(COC(=O)C1=CCC1)OC(=O)C1=CCC1)c(C)c4C(COC(=O)C1=CCC1)OC(=O)C1=CCC1)C(C)=C3CCC(=O)O (stereo not drawn) |  | 10 µM |  |  |  |  |  |  |  |  | 550 |  |
| CC1=C(CCC(=O)O)/C2=C/c3c(CCC(=O)O)c(C)c4[n]3[Co][n]3/c(c(C)c(C(COC(=O)C5=CC5)OC(=O)C5=CC5)/c3=C/C3=NC(=C\4)/C(C(COC(=O)C4=CC4)OC(=O)C4=CC4)=C3C)=C\C1=N2 (stereo not drawn) | 1500 | 25 µM |  |  |  |  |  |  |  |  |  | 2250 |

Now from value to molecule:

| IC50 [1] [nM] | IC50 [2] | IC50 [3] [nM] | IC50 [4] [nM] | IC50 [5] [nM] | IC50 [6] [nM] | IC50 [7] [nM] | Ki [8] [nM] | IC50 [9] [nM] | IC50 [10] [nM] | IC50 [11] [nM] | IC50 [12] [nM] | Structure (SMILES) |
| --- | --- | --- | --- | --- | --- | --- | --- | --- | --- | --- | --- | --- |
| 700 | 25 µM and > 150 µM | 230 | 700 | 185 | 50 |  |  |  |  |  |  | CC1=C(CCC(=O)O)c2cc3nc(cc4[nH]c(cc5[nH]c(cc1n2)c(C)c5C(COC(=O)C1=CC1)OC(=O)C1=CC1)c(C)c4C(COC(=O)C1=CC1)OC(=O)C1=CC1)C(C)=C3CCC(=O)O (stereo not drawn) |
|  | 65 µM |  |  | 400 |  | 700 | 85 | 100 | 1200 |  |  | CC1=C(CCC(=O)O)/C2=C/c3c(CCC(=O)O)c(C)c4[n]3[Mn][n]3/c(c(C)c(C(COC(=O)C5=CC5)OC(=O)C5=CC5)/c3=C/C3=NC(=C\4)/C(C(COC(=O)C4=CC4)OC(=O)C4C=C4)=C3C)=C\C1=N2 (stereo not drawn) |
| 2200 | > 70 µM |  |  | 975 |  |  | 140 | 725 |  | 470 |  | CC1=C(CCC(=O)O)/C2=C/c3c(CCC(=O)O)c(C)c4[n]3[Cu][n]3/c(c(C)c(C(COC(=O)C5=CC5)OC(=O)C5=CC5)/c3=C/C3=NC(=C\4)/C(C(COC(=O)C4=CC4)OC(=O)C4=CC4)=C3C)=C\C1=N2 (stereo not drawn) |
